Laboratory results published in the EternaBench riboswitch data.

System: MS2 coat protein
Test: apparent Kd, MS2 coat protein; higher = weaker binding; RNA-MaP array; FMN 200 µM where present
How it was run: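 In 100 mM Tris-HCl pH 7.5, 80 mM KCl, 4 mM MgCl2, BSA, DTT, yeast tRNA and Tween-20, SNAP-549-labelled MS2 coat protein was titrated from 0.7 or 1.5 nM, doubling to 3 µM, over designs transcribed by stalled E. coli RNA polymerase on Illumina sequencing-chip clusters. This was done first without ligand, then with ligand held constant. After green signal was normalised to red-channel RNA signal and control-cluster median Fmax, the apparent Kd was taken as the median of filtered per-cluster binding-curve fits.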

[1] = designed as: OFF switch for flavin mononucleotide, no ligand
[2] = ligand present: flavin mononucleotide, designed as: OFF switch for flavin mononucleotide
[3] = designed as: ON switch for flavin mononucleotide, no ligand
[4] = ligand present: flavin mononucleotide, designed as: ON switch for flavin mononucleotide

Sequence	apparent Kd [1]	apparent Kd [2]	apparent Kd [3]	apparent Kd [4]
AUCAGCUCGUCAGGAUAUACGUCACUGCGUCAGCAGUGUGGUGAGAUCACAUGAGGAUCACCCAUGUAGAAGGGACGAGCUGAU	376 nM	300 nM	–	–
GACUUUUCUGAGGAUAUUGCAUCACCCGAUCUAUAAGAAGGCAGAACAUGAGGAUCACCCAUGUGGGUUUCUAG	24.7 nM	33.6 nM	–	–
ACAUGAGGAUCACCCAUGUAUUCAUAGGAUAUACUACAUGAGUUUCAUUCAUGUAAACUUGUAUUGUAGAAGGAUGUUACAUGU	16.4 nM	19.2 nM	–	–
GUAGCAUACCGAGGAUAUUCAGGGCGUGGAUAUACAUGAGGAUCACCCAUGUGGCGGAAGCCUAGGGAGAAGGCGGGCUGCUAC	–	–	21.6 nM	16.3 nM
CUAAGACGAUGUCACGUUGUCGGGACAGAAGGCACGUACAUGAGGAUCACCCAUGUAAAACACAGUGAGGAUAUGUACCUGCGA	–	–	30.8 nM	8.1 nM
CUAUAUAAUACCUCAUGUACAUGAGGAUCACCCAUGUUAACAAAGGAUAUAUUUAUAUUAAUAAAGUAGAAGGUUGUACUAUUU	19.5 nM	17.1 nM	–	–
UAUCUGUGAGGAUAUCCGGGCCCGGGCGAAAGCCCGGGCCCGGAGAAGGCACAUGAGGAUCACCCAUGUGACCU	14.8 nM	19.1 nM	–	–
GUUUUCGCAUGAGGAUAUGCUCGCAUUUUAAGAGCAGAAGGUAUGUCUUUAGACAUGAGGAUCACCCAUGUAUUUAUCAUUGAA	–	–	–	28.2 nM
UGUUGUAUUACAGGAUAUCUAGUAUUUUUAUUGAGAGAAGGGUAUUCACAUGAGGAUCACCCAUGUAUAUACGAGGAAGUUGUG	–	–	50.5 nM	49 nM
GGAGACCUCACAGGAUAUGCUGGACUUUGUCCAGCAGAAGGGUGAAAACAUGAGGAUCACCCAUGUAUGGUCUCCAAAUUUAAC	–	–	182 nM	13.6 nM
UGUCGGAGCAGAGGAUAUUACAUGAGGAUCACCCAUGUAUGAACCAGUAGCUGGAAACAGCAAUGUAAGAAGGCUGCUCCGACA	10.9 nM	91.3 nM	–	–
ACAUUUGGAGGAUAUACCGCUAAGUCAAAUGCAGACCUCCCACAUGAGGAUCACCCAUGUAGAAGGUCAUCUGG	17.1 nM	17.6 nM	–	–
UCGUUGUCAGGAUAUCGUUAAUUUAGUUGUUUGUAUUAGUUCGAGAAGGGACAUGAGGAUCACCCAUGUUUGCU	30.1 nM	70.9 nM	–	–
AGUAAGAUGCAGAAGGUGUCAGCGAGAGCUACGACAUGAGGAUCACCCAUGUACUAGUGAGAGUACGAGGAUAUGCAUCUUACA	–	–	37.3 nM	13.9 nM
UUAUAAAAUAUAGGAUAUGGAAACAUGAGGAUCACCCAUGUAUGAUAAGAUAAAUUAUGAUAUAGCCAGAAGGAUACAAUUUUU	–	–	37.3 nM	35 nM
UAGAAGUCAGGAUAUCCUGCUCGUCACUUGCGUGAUGAGUAGGAGAAGGGACAUGAGGAUCACCCAUGUAAAGG	188 nM	258 nM	–	–
GCAGCUAAUAUUAUACAUGAGGAUCACCCAUGUUACAUGUGUAAGGAUAUUGAUGUUUAUAUAAACAAGAAGGUACGAAGCUGC	–	–	20.5 nM	13.1 nM
GGUAGAAACAUUAACAUGAGGAUCACCCAUGUCAAAAGAAAUGAGGAUAUCGUAUACAAUGUAUAUGAGAAGGCAUGGUCUGCC	–	–	9.17 nM	6.45 nM
GUCAGCUCGUGAGGAUAUACAACACUGCUUCGGCCGUGUAUUAAGAUCACAUGAGGAUCACCCAUGUAGAAGGCACGAGCUGAU	13.6 nM	228 nM	–	–
AAACACAAACAUGAGGAUCACCCAUGUUAUGAAAAUACUGGGAGAAGGGCGAUUGCAAAGCAAUCGCAGGAUAUUCGUAUUGUG	–	–	76.7 nM	16.1 nM
UUGGUUGUCGUAGGAUAUGGAGGAGAUUCCUACAUGAGGAUCACCCAUGUUCGCAUGGAAGAAGGCCAGAAGGACGAUGACCAU	–	–	80.5 nM	62 nM
UUGUGCUUAGAGAAGGUUCAAACUACAUAUUGCGCACAUGAGGAUCACCCAUGUUGGUGAAUAAGAAAGGAUAUUUGACUGUAU	131 nM	98 nM	–	–
AUGCCCGGAGGAUAUACACUAAAAGUCCGGUGCUAGGGUAGACAUGAGGAUCACCCAUGUAGAAGGCCGAGGCA	53.2 nM	101 nM	–	–
CCUAUACAUGAGGAUCACCCAUGUCAGGAUAUAGAAAGCCGCGGAAUAGGACACGGCACUAGAAGGGACUGGCU	29.7 nM	36.1 nM	–	–
AGAGUGAUUACCUCGGUCCCACAUGAGGAUCACCCAUGUAACAAGGAUAUCGCUCCAAAUGGAAGUGAGAAGGUGUCUCAUGUC	27.8 nM	42.2 nM	–	–
CCGGAAACGGGUAGCCUGACAUGAGGAUCACCCAUGUGAUCCUAGGAUAUGGAUCCUAAUUGGAUCCAGAAGGAGGUUGGCUAC	–	–	1280 nM	368 nM
GGUGCCAUGUAGAAGGCAGAUCUGAUUCAGAUCUGAGGAUAUACAUGAGGAUCACCCAUGUAAAUGCACCGCACGAGAGUGCAA	33.1 nM	149 nM	–	–
CCGGGCGGUUUGCCCACACUGUCACAGGAUAUGCCCAAAACAUGAGGAUCACCCAUGUCAAAUACGCAGAAGGGUGAUCGGAAA	–	–	55.8 nM	37 nM

Sequence	apparent Kd [1]	apparent Kd [2]	apparent Kd [3]	apparent Kd [4]
UAAUCAUGUCCGUAUGUUUUCAGAGAGGAUAUACAUGCGGGCACCUUAACAUGAGGAUCACCCAUGUAGAAGGCUCUGAAAAUG	97.3 nM	22.5 nM	–	–
AGUGUCAUCGAGAAGGCCUCAACAUGAGGAUCACCCAUGUUGCAAAAUGGGAGGAUAUCGCGCGUUCUAAAACGUUUCGUAGCA	–	–	54.1 nM	18 nM
GGCGGACGAAACAUGAGGAUCACCCAUGUGUUAUAAUUAAUAUAGGAUAUGUUUAUACUUUUUGGGCAGAAGGAUGAUAAUGCC	–	–	18.5 nM	16.2 nM
AAUAUGAGCUGGAAUAUAAACCUCACAUGAGGAUCACCCAUGUAGGAUAUCAGCACGAUAAGUGCUGAGAAGGACAACCAGCUC	15.1 nM	17.1 nM	–	–
GCUGACGAUGUAGGAUAUCUCGACGAUAAGUCGAGAGAAGGACAUGAGGAUCACCCAUGUACUCCAACGUCAGCGAGGAAACUC	18.2 nM	18.5 nM	–	–
GUCGGAAACGACAAAAGUAGCAUACGAGAAGGCUGAUCCAAGACAUGAGGAUCACCCAUGUAGUUAGAGGAUAUUGGAUGCUAC	–	–	63.8 nM	10.7 nM
AUCAGCUCGUCAGGAUAUACGUCACUGCGUCAGCAGUGUGGUAAGAUCACAUGAGGAUCACCCAUGUAGAAGGGACGAGUUGAU	13.6 nM	310 nM	–	–
UCACGGGAUUGAGGAUAUAUAUUUAUUAUUUUAAUAGAAGGCAAAGAGUUAGUUUUUUCACUAUACAUGAGGAUCACCCAUGUU	33.4 nM	30.5 nM	–	–
GUAGCAUACCGAGGAUAUUCUUACCGGAAACGGACAUGAGGAUCACCCAUGUGGCGAAAGCCUUUGGAGAAGGCGGAAUGCUAC	–	–	12.4 nM	12.4 nM
GGAUUACAUGAGGAUCACCCAUGUGAGGAUAUCGAUGUCCCUUGGCGCGUGCGGGACUCGAGAAGGCACUUGGA	47.8 nM	248 nM	–	–
UGUCGGAGCAGAGGAUAUUACAUGAGGAUCACCCAUGUAUGAACCAAUAGCUGUAAACAGCAAUGUAAGAAGGCUGCUCCGACA	12.7 nM	191 nM	–	–
AGGAUCCUAUCAAGACAAAUGUACAUGAGGAUCACCCAUGUGCAGGAUAUAGCUAGUUACGGUGGCUAGAAGGGCACACCAAAA	6.72 nM	14.3 nM	–	–
AGCGUACAUGUUAGGAUAUGCUGUAGGAAUACUCAGCAGAAGGAACAUGAGGAUCACCCAUGUUUGUCCGUUCU	14.5 nM	23.9 nM	–	–
CCACGGUAUGUAGGAUAUGCAUAGCAUUGCUAUGCAGAAGGACAUGAGGAUCACCCAUGUAUGUAUUCCAUACUAAUCCCGUGG	5.5 nM	5.69 nM	–	–
UUGAGGUCAGGAUAUGCAUGGCGGGACUUGCGUCGUGGCGUGGAGAAGGGACAUGAGGAUCACCCAUGUGGAGG	129 nM	94.9 nM	–	–
GGCAAUAUGUAGGAUAUCGUAUCGGAAACGAUACGAGAAGGGCAAACAUGAGGAUCACCCAUGUUCUUCAAGCC	13 nM	16.6 nM	–	–
GCAUGAGACUAAGGAUAUGAUGUACCUAUAUGUGACAUGAGGAUCACCCAUGUGGUAAGUAUGAUUCAGAAGGUAGAGACAUGC	–	–	33.7 nM	21.3 nM
AAGGGUUGUGAGGAUAUGGCUUACCAAUUGGUACCAGAAGGCGCUACAUGAGGAUCACCCAUGUGGGUCGUCCC	51.8 nM	82.9 nM	–	–
UAUAUAUAGUAAGGAUAUGUAAUUGUUUUAUAAACAGAAGGUACUGACAUGAGGAUCACCCAUGUUUUAGUGUGGGCAUGUAGA	57.4 nM	78.8 nM	–	–
ACAUGAGGAUCACCCAUGUGGAGUGAAGAAGGUGGUUACUUAAGACUCUCCCAUGUACUUAGGACUGAGGAUAUUCUAAUAUUU	–	–	82.3 nM	45.9 nM
GUGUACGAAGGAUAUACAUGAGGAUCACCCAUGUGAAUAAGAUAGAAUAAGAUAAAGUGUAGAAGGUCGAGUGU	33 nM	29.4 nM	–	–
ACGCAUUGCCUUUGGUAGUGCGUUACAUGAGGAUCACCCAUGUAGGAUAUGGUAGGCAAAGCUUACCAGAAGGACAUGAUAAUU	49.5 nM	238 nM	–	–
AGUUAAUAUCGAGGAUAUCUCAUGAAUACAUGAGGAUCACCCAUGUGAAUGGGAGAAGGCGAUAUUAACAGCAUGUUACAUGCA	–	–	12.6 nM	6.52 nM
AUAAUGCGAGGAUAUACAUGAGGAUCACCCAUGUAAUUCAAUCGGAGAGCCACAUUUCGUAGAAGGUGCAUUAA	15.7 nM	21.4 nM	–	–
AACAGUAGAGGAUAUACAUGAGGAUCACCCAUGUGAUAAUUACGUGGCGUACCACGAUGUAGAAGGCUACUGGA	144 nM	36.2 nM	–	–
UUGCUCGUGUGAGGAUAUGCCGCCGUUUCGGCUGCAGAAGGUACUUUAAUACAUGAGGAUCACCCAUGUCUCUGUUGUUUCGUG	–	–	26.5 nM	26.9 nM
ACUGGUCGAGGAUAUGCAUUCGUGCUUCGGCACGUAAGGUCACAUGAGGAUCACCCAUGUAGAAGGCGACCAGU	18.2 nM	36.9 nM	–	–
